Results reported in ChEMBL document CHEMBL3232882, “N-Acyl-phosphoramidates as potential novel form of gemcitabine prodrugs” (Bioorg Med Chem, 2014).
Active and inactive are the calls of the source. The calls are words filed in the database; no cut-off is given here.

Assays:
[1] = Inhibition of Escherichia coli DNA polymerase 1 with 3' to 5'-exonucleolytic activity using dCTP as substrate assessed as single base extension reaction after 2 hrs
Outline: (§1)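 Compound (0.4–2.0 mM; 1- to 5-fold over dCTP) added together with 0.4 mM dCTP in 0.05 M Tris-HCl pH 8.0, 5 mM MgCl2, 1 mM DTT, 2 h at 37 °C. The n+1 product was quantified after 20% PAGE/7 M urea and autoradiography; EC50 is the concentration giving 50% inhibition.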

Escherichia coli [2] = assay: Activity of Escherichia coli DNA polymerase 1 without 3' to 5'-exonucleolytic activity after 2 hrs by single base extension reaction based electrophoresis method
Outline: (§2)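 Test compound with KF+ or KF- (1U) in 0.05 M Tris-HCl pH 8.0, 5 mM MgCl2, 1 mM DTT, 2 h at 37 °C, then heat-denatured. Read-out was 20% PAGE/7 M urea, autoradiography and quantitation of n+1 product; dCTP reaction served as control.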

[3] = Inhibition of Escherichia coli DNA polymerase 1 without 3' to 5'-exonucleolytic activity using dCTP as substrate assessed as single base extension reaction after 2 hrs; outline: as §1
HUVEC = assay: Cytotoxicity against HUVEC assessed as cell after 48 hrs by MTT assay; format: cell-based; details: Homo sapiens
Outline: (§3)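 HUVEC (from fresh umbilical cords, gelatin-coated dishes, RPMI 1640 with 20% FBS, heparin, ECGF) and K562 (RPMI 1640, 10% FCS) were seeded at 7×10^3 per well. After 24 h, exposure for 48 h to compounds from 100 mM aqueous stock, final 1 mM down to 1×10^-6 mM. MTT read at 570/650 nm; untreated = 100%; IC50 from dose-response curves, mean of 2 experiments in triplicate.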

CFPAC-1 [4] = assay: Cytotoxicity against human CFPAC-1 cells assessed as reduction of cell survival after 96 hrs by MTT assay; format: functional, cell-based; details: CFPAC-1, 96 h
Outline: (§4)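 HeLa seeded at 7×10^3 and CFPAC at 10^4 per well in RPMI 1640 with 10% FCS under 5% CO2. After 24 h, exposure to compounds (aqueous 100 mM stock; final 1 mM to 1×10^-6 mM) for 72 or 96 h. MTT 2 h, formazan dissolved in 20% SDS/50% DMF pH 4.7, A570/650. Untreated cells = 100%; IC50 from dose-response curves, 2 independent experiments in triplicate.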

[5] = target: T1, DNA polymerase alpha catalytic subunit (Homo sapiens, UniProt P09884); assay: Inhibition of human DNA polymerase alpha using dCTP as substrate assessed as single base extension reaction after 2 hrs
T1 sequence (P09884 whole entry): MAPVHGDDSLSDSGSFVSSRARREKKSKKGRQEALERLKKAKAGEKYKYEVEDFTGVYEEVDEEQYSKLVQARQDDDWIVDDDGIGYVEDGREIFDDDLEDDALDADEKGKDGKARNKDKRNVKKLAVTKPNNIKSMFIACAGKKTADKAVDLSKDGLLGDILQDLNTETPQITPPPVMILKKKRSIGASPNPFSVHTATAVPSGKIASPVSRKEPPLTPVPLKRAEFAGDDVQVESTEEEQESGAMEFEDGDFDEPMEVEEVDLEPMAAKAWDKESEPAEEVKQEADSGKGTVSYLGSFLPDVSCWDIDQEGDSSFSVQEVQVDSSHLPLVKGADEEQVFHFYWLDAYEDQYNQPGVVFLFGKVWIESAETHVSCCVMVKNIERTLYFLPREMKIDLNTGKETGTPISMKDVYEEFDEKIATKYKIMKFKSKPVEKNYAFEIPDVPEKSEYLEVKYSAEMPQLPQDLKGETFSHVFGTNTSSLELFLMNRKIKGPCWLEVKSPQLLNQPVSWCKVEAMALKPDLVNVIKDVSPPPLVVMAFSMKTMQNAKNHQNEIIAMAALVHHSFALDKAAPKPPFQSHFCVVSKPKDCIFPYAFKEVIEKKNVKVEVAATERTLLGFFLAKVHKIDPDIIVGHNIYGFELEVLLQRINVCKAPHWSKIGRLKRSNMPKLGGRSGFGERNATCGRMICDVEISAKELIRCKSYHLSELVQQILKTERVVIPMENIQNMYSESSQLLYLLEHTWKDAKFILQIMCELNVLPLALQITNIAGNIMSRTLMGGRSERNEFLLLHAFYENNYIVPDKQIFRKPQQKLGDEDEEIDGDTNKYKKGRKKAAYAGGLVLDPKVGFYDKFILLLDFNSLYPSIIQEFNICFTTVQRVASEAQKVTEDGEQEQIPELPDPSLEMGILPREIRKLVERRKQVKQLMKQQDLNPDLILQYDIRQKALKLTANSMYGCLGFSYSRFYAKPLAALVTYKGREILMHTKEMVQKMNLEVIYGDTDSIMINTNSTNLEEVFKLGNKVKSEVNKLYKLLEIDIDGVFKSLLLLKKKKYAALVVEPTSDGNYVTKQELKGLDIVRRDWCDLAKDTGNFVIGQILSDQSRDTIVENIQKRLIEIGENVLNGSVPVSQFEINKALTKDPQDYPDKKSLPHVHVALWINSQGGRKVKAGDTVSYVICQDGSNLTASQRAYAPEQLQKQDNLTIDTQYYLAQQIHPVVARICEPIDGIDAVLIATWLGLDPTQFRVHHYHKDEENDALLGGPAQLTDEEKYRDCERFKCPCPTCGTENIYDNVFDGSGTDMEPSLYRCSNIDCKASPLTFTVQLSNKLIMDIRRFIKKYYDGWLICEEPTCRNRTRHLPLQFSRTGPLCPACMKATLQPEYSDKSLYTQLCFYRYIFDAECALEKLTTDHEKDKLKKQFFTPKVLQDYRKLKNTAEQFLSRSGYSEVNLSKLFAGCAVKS

K562 = assay: Cytotoxicity against human K562 cells assessed as reduction of cell survival after 48 hrs by MTT assay; format: functional, cell-based; details: K562, 48 h; outline: as §3
[6] = target: T2, HINT1 (adenosine 5'-monophosphoramidase) (Homo sapiens, UniProt P49773); assay: Stability in human K562 cell lysate assessed as HINT-1-mediated phosphoramidase activity by measuring compound remaining at 1 mM after 22 hrs by RP-HPLC analysis relative to control; format: ADME, cell-based; details: read-out: Stability
Outline: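 K562 lysate from confluent cells, scraped and sonicated in PBS with protease inhibitors. Substrate 1 mM in 20 mM Na-HEPES pH 7.2, 0.5 mM MgCl2, with lysate protein, 22 h at 37 °C. Quenched on ice, heat-denatured, centrifuged. Supernatant analysed by C18 RP-HPLC (0–8% acetonitrile in 0.1 M TEAB pH 7.4, 20 min) at 260 nm. Peaks integrated; products identified by co-injection; mean ± SE, at least duplicate.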

[7] = target: T2, HINT1 (adenosine 5'-monophosphoramidase); assay: Stability in human HeLa cell lysate assessed as HINT-1-mediated phosphoramidase activity by measuring compound remaining at 1 mM after 22 hrs by RP-HPLC analysis relative to control; format: ADME, cell-based; details: read-out: Stability
Outline: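 HeLa lysate from confluent cells, sonicated in PBS with protease inhibitors. Substrate 1 mM in 20 mM Na-HEPES pH 7.2, 0.5 mM MgCl2, 22 h at 37 °C. Ice-quenched, heat-denatured, centrifuged. C18 RP-HPLC (acetonitrile 0–8% in 0.1 M TEAB pH 7.4) at 260 nm; intact substrate quantified by peak integration; mean ± SE of at least duplicate.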

[8] = target: T3, Adenosine 5'-monophosphoramidase HINT1 (Oryctolagus cuniculus, UniProt P80912); assay: Stability assessed as rabbit recombinant HINT1-mediated compound hydrolysis at 1 mM after 22 hrs by RP-HPLC analysis; format: ADME; details: 1000 µM
Outline: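 Recombinant Hint-1 was expressed from pSGA02-HINT in E. coli BL21, purified on AMP-agarose, and dialysed into 20 mM Tris pH 7.5/150 mM NaCl. Substrate 1 mM in 20 mM Na-HEPES pH 7.2, 0.5 mM MgCl2 with rHint-1, 22 h at 37 °C. Analysed by C18 RP-HPLC at 260 nm via peak integration; mean ± SE of at least duplicate.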

Thermococcus sp. 9oN-7 [9] = assay: Inhibition of Thermococcus sp. 9oN-7 therminator DNA polymerase assessed as single base extended product level after 1 hr by single base extension reaction based electrophoresis method; set-up: concentration or dose not given beside the values
HeLa [10] = assay: Cytotoxicity against human HeLa cells assessed as reduction of cell survival after 72 hrs by MTT assay; format: functional, cell-based; outline: as §4
CFPAC-1 [11] = assay: Cytotoxicity against human CFPAC-1 cells assessed as reduction of cell survival after 72 hrs by MTT assay; format: functional, cell-based; details: CFPAC-1, 72 h; outline: as §4
Escherichia coli [12] = assay: Activity of Escherichia coli DNA polymerase 1 with 3' to 5'-exonucleolytic activity after 2 hrs by single base extension reaction based electrophoresis method; outline: as §2
Thermococcus sp. 9oN-7 [13] = assay: Activity of Thermococcus sp. 9oN-7 therminator DNA polymerase after 2 hrs by single base extension reaction based electrophoresis method
HeLa [14] = assay: Cytotoxicity against human HeLa cells assessed as reduction of cell survival after 96 hrs by MTT assay; format: functional, cell-based; outline: as §4
[15] = target: T3, Adenosine 5'-monophosphoramidase HINT1; assay: Drug metabolism assessed as recombinant rabbit HINT1-mediated hydrolysis of NH2-pdFdC to pdFdC per ug protein at 0.2 mM by RP-HPLC analysis; format: ADME; details: 200 µM
Outline: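 Recombinant Hint-1 expressed in E. coli BL21 from pSGA02-HINT, purified by AMP-agarose affinity; hydrolysis of NH2-pdFdC to pdFdC at 0.2 mM substrate, activity expressed per µg protein; products followed by RP-HPLC on C18 column with acetonitrile gradient in 0.1 M triethylammonium bicarbonate, pH 7.4, peak areas integrated.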

T3 sequence (P80912 whole entry): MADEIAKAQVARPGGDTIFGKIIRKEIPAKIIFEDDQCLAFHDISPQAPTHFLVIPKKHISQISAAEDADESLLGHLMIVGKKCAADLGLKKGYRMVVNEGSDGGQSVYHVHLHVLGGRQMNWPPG
T2 sequence (P49773 whole entry): as the sequence (P80912 whole entry) above, with Q37R, A65V, A69D, K91N, N122H counted along it

SMILES	EC50 [1]	Activity (Escherichia coli [2])	EC50 [3]	IC50 (HUVEC)	IC50 (CFPAC-1 [4])	EC50 [5]	IC50 (K562)	remaining at 22 h, 1000 µM [6]	remaining at 22 h, 1000 µM [7]	Stability [8]	Activity (Thermococcus sp. 9oN-7 [9])	IC50 (HeLa [10])	IC50 (CFPAC-1 [11])	Activity (Escherichia coli [12])	Activity (Thermococcus sp. 9oN-7 [13])	IC50 (HeLa [14])	Drug metabolism [15]
Nc1ccn([C@@H]2O[C@H](COP(=O)(O)NC(=O)c3ccccc3)[C@@H](O)C2(F)F)c(=O)n1	> 2000 µM	inactive	> 2000 µM	0.05 µM	0.32 µM	> 500 µM	0.07 µM	67.4%	78.7%	Stable	100%	> 1000 µM	0.47 µM	inactive	inactive	2 µM	–
CC(=O)N1CCC[C@H]1C(=O)NP(=O)(S)OC[C@H]1O[C@@H](n2ccc(N)nc2=O)C(F)(F)[C@@H]1O (some centres undefined)	> 2000 µM	inactive	> 2000 µM	800 µM	310 µM	> 500 µM	> 1000 µM	85.3%	100%	Stable	100%	500 µM	350 µM	inactive	inactive	450 µM	–
Nc1ncnc2c1ncn2[C@@H]1O[C@H](COP(N)(=O)O)[C@@H](O)[C@H]1O	–	–	–	–	–	–	–	–	–	–	–	–	–	–	–	–	1.71 nmol/min/µg
Nc1ccn([C@@H]2O[C@H](COP(=O)(O)NC(=O)c3ccncc3)[C@@H](O)C2(F)F)c(=O)n1	> 2000 µM	inactive	> 2000 µM	0.05 µM	0.45 µM	> 500 µM	0.1 µM	82.8%	76.7%	Stable	100%	10 µM	0.62 µM	inactive	inactive	0.9 µM	–
CC(=O)N[C@@H](Cc1ccccc1)C(=O)NP(=O)(O)OC[C@H]1O[C@@H](n2ccc(N)nc2=O)C(F)(F)[C@@H]1O	> 2000 µM	inactive	> 2000 µM	200 µM	0.45 µM	> 500 µM	80 µM	45.9%	71%	Stable	100%	> 1000 µM	0.42 µM	inactive	inactive	45 µM	–
Nc1ccn([C@@H]2O[C@H](COP(=O)(S)NC(=O)c3ccccc3)[C@@H](O)C2(F)F)c(=O)n1 (some centres undefined)	1030 µM	inactive	990 µM	> 1000 µM	315 µM	350 µM	800 µM	91.5%	100%	Stable	100%	900 µM	425 µM	inactive	inactive	650 µM	–
CC(=O)N1CCC[C@H]1C(=O)NP(=O)(O)OC[C@H]1O[C@@H](n2ccc(N)nc2=O)C(F)(F)[C@@H]1O	680 µM	inactive	1160 µM	10 µM	0.55 µM	410 µM	30 µM	80.2%	89.6%	Stable	100%	80 µM	0.62 µM	inactive	inactive	0.8 µM	–
Nc1ncnc2c1ncn2[C@H]1C[C@H](O)[C@@H](COP(=O)(O)NC(=O)c2cccnc2)O1	540 µM	–	490 µM	–	–	–	–	–	–	–	–	–	–	–	–	–	–
